Measured values collected from several papers.
Compare with care: the assays were run in different laboratories.
Target: Casein kinase I isoform alpha (CSNK1A1, Homo sapiens, UniProt P48729)
One construct used (P48729 1-304): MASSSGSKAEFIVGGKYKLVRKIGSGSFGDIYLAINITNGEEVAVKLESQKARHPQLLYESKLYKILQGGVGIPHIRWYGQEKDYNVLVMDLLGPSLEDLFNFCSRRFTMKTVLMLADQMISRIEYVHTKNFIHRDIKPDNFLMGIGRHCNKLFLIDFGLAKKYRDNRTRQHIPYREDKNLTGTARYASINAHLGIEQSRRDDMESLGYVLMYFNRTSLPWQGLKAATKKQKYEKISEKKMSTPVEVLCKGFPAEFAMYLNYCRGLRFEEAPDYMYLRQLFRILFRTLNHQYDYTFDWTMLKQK

SMILES	observed	mode	technique	concentration	measurement	result
C1=C/COCc2cc(ccc2OCCN2CCCC2)Nc2nccc(n2)-c2cccc(c2)COC/1	binding	–	–	0.1 µM	remaining binding	85%
c1cc(Nc2cc(C3CC3)n[nH]2)nc(Nc2ccc3nc[nH]c3c2)n1	binding	–	SPR	–	kon	5.43e+08 M⁻¹ s⁻¹
CO[C@@H]1[C@H](N(C)C(=O)c2ccccc2)C[C@H]2O[C@]1(C)n1c3ccccc3c3c4c(c5c6ccccc6n2c5c31)C(=O)NC4	enzyme activity	inhibitor	–	1 µM	inhibition	33%
CCCCC(=O)Nc1ccc(-c2ccc3ncn(CCC)c(=O)c3c2)cn1	binding	–	competition with immobilised ligand	0.5 µM	remaining binding	89%
COc1ccc2oc(-c3ccc4nc(N)oc4c3)c/c(=N\c3ccccc3NC(=O)CCN)c2c1	binding	–	–	1 µM	remaining binding	102%
Cc1cc(O)c(-c2ccc([C@@H](C)CN(C)C)cc2)c2c1[nH]c(=O)c1sccc12	enzyme activity	inhibitor	–	0.1 µM	inhibition	6.33%
C[C@H]1CC[C@H](n2c3cnccc3c3cnc(Nc4ccc5c(n4)CCN(C(=O)CO)C5)nc32)CC1	cell-free assay	–	–	1 µM	remaining signal	94%
c1cc(-c2cnn3cc(-c4ccc(OCCN5CCCCC5)cc4)cnc23)ccn1	binding	–	SPR	–	kon	2.49e+09 M⁻¹ s⁻¹
CC#CC(=O)N1CCC[C@H]1c1nc(-c2ccc(C(=O)Nc3ccccn3)cc2)c2c(N)nccn12	enzyme activity	inhibitor	–	1 µM	inhibition	21%
COc1ccc2[nH]c3c4[nH]c5ccc(OC)cc5c4c4c(c3c2c1)C(=O)NC4=O	binding	–	–	1 µM	remaining binding	62%
CC(C)S(=O)(=O)c1ccc2nccc(Nc3ccc4sc(C5CCCC5)nc4c3)c2c1	enzyme activity	inhibitor	–	1 µM	activity vs control	103%
